Measurements: publication PMC4425738 (Journal of controlled release : official journal of the …, 2014)

System: Human adult epidermal keratinocytes
Test: Cell internalization in vitro
Assay type: cell-based
Summary of the method: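 FITC-labelled peptide carrier (1, 4, 7 or 10 mg/mL in medium; 30 or 120 min) on keratinocytes seeded on poly-D-lysine glass dishes, grown 24 h in supplemented EpiLife at 37 °C, 5% CO2. Free-carrier arm: 0.1 mg/mL labelled peptide, 15 min, ± 10 mg/mL unlabelled carrier. Medium-only control. Hoechst 33342 nuclear stain, Trolox-HBSS washes, ethidium bromide to exclude dead cells, then confocal imaging. Mean ± SD.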

Substance: FITC-AC-TGSTQHQ-CG, Disulfide Bridge 2–10 (disulfide) [FITC-SPACE peptide]
- increase of uptake by addition of free SPACE peptide (15 min, 0.1 mg/mL FITC-SPACE peptide with vs without 10 mg/mL unlabeled SPACE peptide, mean ± SD n=3): 3.9±1.5 fold
- intracellular localization (15 min, 0.1 mg/mL, absence of excess free SPACE peptide): localized primarily in punctate spots
- intracellular localization (15 min, 0.1 mg/mL, with 10 mg/mL free SPACE peptide): cytoplasmic localization
- intracellular localization (120 min, concentrations of 1–4 mg/mL): punctate fluorescent spots
- intracellular localization (120 min, higher concentrations (7, 10 mg/mL)): diffused throughout the cytoplasm
